Measurements as given in ChEMBL document CHEMBL2440064, “Synthesis and biological evaluation of 2-amino-5-aryl-3-benzylthiopyridine scaffold based potent c-Met inhibitors” (Bioorg Med Chem, 2013).
Calls of active or inactive are those of the source. No cut-off for these calls is given here.

What was measured:
[1] = molecular target: T1, Hepatocyte growth factor receptor (Homo sapiens, UniProt P08581); assay: Inhibition of c-Met phosphorylation in human EBC1 cells after 2 hrs by Western blotting analysis; format: cell-based
Procedure, shortened: (§1)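 Cells grown under regular conditions to exponential phase, exposed to compound at indicated concentrations for 2 h at 37°C, lysed in 1× SDS sample buffer. Lysates resolved on 10% SDS-PAGE and transferred to nitrocellulose for immunoblotting.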

[2] = molecular target: Platelet-derived growth factor receptor alpha (Homo sapiens, UniProt P16234); assay: Inhibition of PDGFRalpha (unknown origin) using poly (Glu, Tyr) 4:1 as substrate after 60 mins by ELISA
Procedure, shortened: (§2)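 ELISA on wells precoated with 20 µg/mL poly(Glu,Tyr)4:1. Purified kinase with 10 µmol/L ATP in 50 mM HEPES pH 7.4, 50 mM MgCl₂, 0.5 mM MnCl₂, 0.2 mM Na₃VO₄, 1 mM DTT; 1% DMSO vehicle. 60 min at 37°C. Phosphotyrosine detected with PY99 antibody, then HRP anti-mouse IgG and o-phenylenediamine/H₂O₂, A490. Inhibition = [1−(A490/A490 control)]×100%; IC50 from curves.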

[3] = molecular target: Proto-oncogene tyrosine-protein kinase Src (Homo sapiens, UniProt P12931); assay: Inhibition of c-Src (unknown origin) using poly (Glu, Tyr) 4:1 as substrate after 60 mins by ELISA
Procedure, shortened: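 Purified kinase incubated with 10 µmol/L ATP in wells pre-coated with 20 µg/mL poly(Glu,Tyr)4:1. Reaction ran 60 min at 37°C. Phosphotyrosine detected with PY99 antibody, then HRP anti-mouse IgG and o-phenylenediamine/H₂O₂, read at 490 nm. IC50 taken from inhibition curves.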

NIH3T3 [4] = assay: Antiproliferative activity against mouse NIH/3T3 cells expressing TPR/Met fusion protein after 72 hrs; format: functional, cell-based; details: NIH3T3, 72 h
Procedure, shortened: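 Cells seeded in 96-well plates, exposed next day to a range of compound concentrations and cultured 72 h; proliferation read by sulforhodamine B or CCK-8. IC50 as mean ± SD (μM) from three separate experiments.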

[5] = molecular target: T1, Hepatocyte growth factor receptor; assay: Inhibition of c-Met in gefitinib-resistant human HCC827 cells assessed as inhibition of AKT phosphorylation at 0.5 uM after 2 hrs by Western blotting analysis; format: cell-based
Procedure, shortened: (§3)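 Cells grown to exponential phase, treated with compound 2 h at 37°C, lysed in 1× SDS sample buffer, resolved on 10% SDS-PAGE and transferred to nitrocellulose for immunoblotting.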

[6] = molecular target: Tyrosine-protein kinase receptor UFO (Homo sapiens, UniProt P30530); assay: Inhibition of AXL (unknown origin) using poly (Glu, Tyr) 4:1 as substrate after 60 mins by ELISA; procedure, shortened: as §2
[7] = Volume of distribution in rat at 2 mg/kg, iv and 10 mg/kg, po; format: ADME, organism-based; details: in vivo
Procedure, shortened: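 Rats given a single iv dose (2 mg/kg) or a single po dose (10 mg/kg).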

[8] = molecular target: T2, TPR/MET fusion protein (Mus musculus) (UniProt P16056+F6ZDS4); assay: Inhibition of TPR/Met phosphorylation in mouse BAF3 cells after 2 hrs by Western blotting analysis; format: cell-based; procedure, shortened: as §3
[9] = molecular target: Hepatocyte growth factor receptor (Canis lupus familiaris) (UniProt Q75ZY9); assay: Inhibition of c-Met in MDCK cells assessed as HGF-induced cell motility at 0.3 to 3 uM after 1 to 10 hrs by wound-healing assay; format: cell-based
Procedure, shortened: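 MDCK monolayers in 12-well plates, pre-incubated 30 min serum-free. Scratch wound made with micropipette and washed, then compound added with or without 50 ng/mL recombinant human HGF at 37°C. Phase-contrast images at 0 and 10 h.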

[10] = molecular target: T2, TPR/MET fusion protein (Mus musculus); assay: Inhibition of TPR/Met phosphorylation in mouse NIH3T3 cells after 2 hrs by Western blotting analysis; format: cell-based; procedure, shortened: as §3
[11] = molecular target: T1, Hepatocyte growth factor receptor; assay: Inhibition of c-Met in gefitinib-resistant human HCC827 cells assessed as inhibition of p44/42 phosphorylation at 0.5 uM after 2 hrs by Western blotting analysis; format: cell-based; procedure, shortened: as §3
NIH3T3 [12] = assay: Antitumor activity against mouse NIH/3T3 cells expressing TPR/Met allografted in mouse assessed as tumor growth inhibition at 100 mg/kg, po qd administered for 2 weeks measured twice per week relative to vehicle-treated control; format: functional; details: NIH3T3, 336 h, read-out: TGI
Procedure, shortened: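 Tumor fragments (1 mm³) implanted s.c. in right flank of nude mice by trocar. Randomized at 100–150 mm³ tumor volume. Dosed orally 7 days/week for 2 weeks; vehicle controls. Calipers twice weekly; TV = length×width²/2. Inhibition = 100%×{1−[(T day14−T day0)/(C day14−C day0)]}. n = 6/group, Student's t-test.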

[13] = molecular target: T1, Hepatocyte growth factor receptor; assay: Competitive inhibition of c-Met (unknown origin) at 1.3 to 160 uM by Lineweaver-Burk plot analysis in presence of ATP
Procedure, shortened: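 ATP-competition version of the poly(Glu,Tyr)4:1 ELISA kinase assay (60 min, 37°C, PY99 antibody detection, A490) run at various ATP concentrations; Lineweaver-Burk plot constructed.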

Ephrin type-B receptor 2 = Ephrin type-B receptor 2 (Homo sapiens, UniProt P29323); assay: Inhibition of EPHB2 (unknown origin) using poly (Glu, Tyr) 4:1 as substrate after 60 mins by ELISA; procedure, shortened: as §2
[14] = molecular target: ALK tyrosine kinase receptor (Homo sapiens, UniProt Q9UM73); assay: Inhibition of ALK (unknown origin) using poly (Glu, Tyr) 4:1 as substrate after 60 mins by ELISA; procedure, shortened: as §2
SK-MEL-28 = assay: Antiproliferative activity against human SK-MEL-28 cells after 72 hrs; details: SK-MEL-28, 72 h
[15] = molecular target: T2, TPR/MET fusion protein (Mus musculus); assay: Inhibition of TPR/Met in mouse BAF3 cells assessed as inhibition of p44/42 phosphorylation at 0.08 to 10 uM after 2 hrs by Western blotting analysis; format: cell-based; procedure, shortened: as §3
[16] = molecular target: Vascular endothelial growth factor receptor 1 (Homo sapiens, UniProt P17948); assay: Inhibition of FLT1 (unknown origin) using poly (Glu, Tyr) 4:1 as substrate after 60 mins by ELISA; procedure, shortened: as §2
[17] = molecular target: T2, TPR/MET fusion protein (Mus musculus); assay: Inhibition of TPR/Met in mouse NIH3T3 cells assessed as inhibition of p44/42 phosphorylation at 0.08 to 10 uM after 2 hrs by Western blotting analysis; format: cell-based; procedure, shortened: as §3
MKN-45 = assay: Antiproliferative activity against human MKN45 cells after 72 hrs; details: MKN-45, 72 h
[18] = Antiproliferative activity against human EBC1 cells after 72 hrs; details: EBC-1, 72 h
[19] = molecular target: T1, Hepatocyte growth factor receptor; assay: Inhibition of c-Met phosphorylation in human SNU5 cells after 2 hrs by Western blotting analysis; format: cell-based; details: SNU-5; procedure, shortened: as §1
[20] = molecular target: T1, Hepatocyte growth factor receptor; assay: Inhibition of c-Met phosphorylation in human MKN45 cells after 2 hrs by Western blotting analysis; format: cell-based; details: MKN-45; procedure, shortened: as §1
[21] = molecular target: T1, Hepatocyte growth factor receptor; assay: Inhibition of c-Met in human SNU5 cells assessed as inhibition of p44/42 phosphorylation at 0.16 to 20 uM after 2 hrs by Western blotting analysis; format: cell-based; details: SNU-5; procedure, shortened: as §3
BaF3 = assay: Induction of cell cycle arrest in mouse BAF3 cells expressing TPR/Met fusion protein assessed as accumulation at G1 phase at 1 uM after 24 hrs by propidium iodide staining-based FACS analysis (reference value: 26.6%); format: functional
[22] = molecular target: Epidermal growth factor receptor (Homo sapiens, UniProt P00533); details: HCC827, at 0.5 µM

T1 sequence (P08581 whole entry): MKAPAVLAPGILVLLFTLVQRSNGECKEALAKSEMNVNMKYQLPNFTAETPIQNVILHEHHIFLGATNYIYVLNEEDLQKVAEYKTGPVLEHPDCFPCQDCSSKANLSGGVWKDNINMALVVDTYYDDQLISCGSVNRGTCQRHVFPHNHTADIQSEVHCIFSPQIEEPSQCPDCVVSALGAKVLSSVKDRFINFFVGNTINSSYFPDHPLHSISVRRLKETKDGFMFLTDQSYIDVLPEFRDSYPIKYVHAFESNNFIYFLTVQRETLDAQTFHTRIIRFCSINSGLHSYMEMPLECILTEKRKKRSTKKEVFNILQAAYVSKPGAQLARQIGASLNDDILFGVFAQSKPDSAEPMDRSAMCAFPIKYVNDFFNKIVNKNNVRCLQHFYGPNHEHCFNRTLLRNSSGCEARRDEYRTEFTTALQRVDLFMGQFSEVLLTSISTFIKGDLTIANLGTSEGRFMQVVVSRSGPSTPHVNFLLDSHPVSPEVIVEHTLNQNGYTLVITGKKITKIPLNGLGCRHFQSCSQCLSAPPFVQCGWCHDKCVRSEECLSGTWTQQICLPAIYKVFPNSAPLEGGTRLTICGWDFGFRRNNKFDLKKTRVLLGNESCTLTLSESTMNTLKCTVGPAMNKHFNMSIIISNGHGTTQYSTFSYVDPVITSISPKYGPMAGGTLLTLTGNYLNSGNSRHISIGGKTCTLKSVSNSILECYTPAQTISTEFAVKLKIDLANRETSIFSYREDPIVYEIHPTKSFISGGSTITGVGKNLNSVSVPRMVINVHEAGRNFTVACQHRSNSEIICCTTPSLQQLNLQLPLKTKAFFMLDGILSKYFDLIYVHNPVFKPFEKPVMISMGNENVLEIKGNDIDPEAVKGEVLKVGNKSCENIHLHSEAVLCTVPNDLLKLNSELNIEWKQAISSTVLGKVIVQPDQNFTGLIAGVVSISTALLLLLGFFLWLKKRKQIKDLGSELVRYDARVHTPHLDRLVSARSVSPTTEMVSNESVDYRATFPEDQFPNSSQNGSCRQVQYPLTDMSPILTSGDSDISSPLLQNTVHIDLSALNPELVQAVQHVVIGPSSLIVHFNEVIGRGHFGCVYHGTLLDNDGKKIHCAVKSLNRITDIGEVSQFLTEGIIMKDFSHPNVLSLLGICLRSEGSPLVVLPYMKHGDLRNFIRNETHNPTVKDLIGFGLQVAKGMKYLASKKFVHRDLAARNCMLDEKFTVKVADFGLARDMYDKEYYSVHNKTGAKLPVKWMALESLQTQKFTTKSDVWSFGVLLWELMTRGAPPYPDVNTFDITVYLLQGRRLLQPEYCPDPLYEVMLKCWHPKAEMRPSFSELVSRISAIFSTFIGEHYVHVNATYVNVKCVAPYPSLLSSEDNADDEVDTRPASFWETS
T2 sequence (F6ZDS4 whole entry partner, the tested form may be a part): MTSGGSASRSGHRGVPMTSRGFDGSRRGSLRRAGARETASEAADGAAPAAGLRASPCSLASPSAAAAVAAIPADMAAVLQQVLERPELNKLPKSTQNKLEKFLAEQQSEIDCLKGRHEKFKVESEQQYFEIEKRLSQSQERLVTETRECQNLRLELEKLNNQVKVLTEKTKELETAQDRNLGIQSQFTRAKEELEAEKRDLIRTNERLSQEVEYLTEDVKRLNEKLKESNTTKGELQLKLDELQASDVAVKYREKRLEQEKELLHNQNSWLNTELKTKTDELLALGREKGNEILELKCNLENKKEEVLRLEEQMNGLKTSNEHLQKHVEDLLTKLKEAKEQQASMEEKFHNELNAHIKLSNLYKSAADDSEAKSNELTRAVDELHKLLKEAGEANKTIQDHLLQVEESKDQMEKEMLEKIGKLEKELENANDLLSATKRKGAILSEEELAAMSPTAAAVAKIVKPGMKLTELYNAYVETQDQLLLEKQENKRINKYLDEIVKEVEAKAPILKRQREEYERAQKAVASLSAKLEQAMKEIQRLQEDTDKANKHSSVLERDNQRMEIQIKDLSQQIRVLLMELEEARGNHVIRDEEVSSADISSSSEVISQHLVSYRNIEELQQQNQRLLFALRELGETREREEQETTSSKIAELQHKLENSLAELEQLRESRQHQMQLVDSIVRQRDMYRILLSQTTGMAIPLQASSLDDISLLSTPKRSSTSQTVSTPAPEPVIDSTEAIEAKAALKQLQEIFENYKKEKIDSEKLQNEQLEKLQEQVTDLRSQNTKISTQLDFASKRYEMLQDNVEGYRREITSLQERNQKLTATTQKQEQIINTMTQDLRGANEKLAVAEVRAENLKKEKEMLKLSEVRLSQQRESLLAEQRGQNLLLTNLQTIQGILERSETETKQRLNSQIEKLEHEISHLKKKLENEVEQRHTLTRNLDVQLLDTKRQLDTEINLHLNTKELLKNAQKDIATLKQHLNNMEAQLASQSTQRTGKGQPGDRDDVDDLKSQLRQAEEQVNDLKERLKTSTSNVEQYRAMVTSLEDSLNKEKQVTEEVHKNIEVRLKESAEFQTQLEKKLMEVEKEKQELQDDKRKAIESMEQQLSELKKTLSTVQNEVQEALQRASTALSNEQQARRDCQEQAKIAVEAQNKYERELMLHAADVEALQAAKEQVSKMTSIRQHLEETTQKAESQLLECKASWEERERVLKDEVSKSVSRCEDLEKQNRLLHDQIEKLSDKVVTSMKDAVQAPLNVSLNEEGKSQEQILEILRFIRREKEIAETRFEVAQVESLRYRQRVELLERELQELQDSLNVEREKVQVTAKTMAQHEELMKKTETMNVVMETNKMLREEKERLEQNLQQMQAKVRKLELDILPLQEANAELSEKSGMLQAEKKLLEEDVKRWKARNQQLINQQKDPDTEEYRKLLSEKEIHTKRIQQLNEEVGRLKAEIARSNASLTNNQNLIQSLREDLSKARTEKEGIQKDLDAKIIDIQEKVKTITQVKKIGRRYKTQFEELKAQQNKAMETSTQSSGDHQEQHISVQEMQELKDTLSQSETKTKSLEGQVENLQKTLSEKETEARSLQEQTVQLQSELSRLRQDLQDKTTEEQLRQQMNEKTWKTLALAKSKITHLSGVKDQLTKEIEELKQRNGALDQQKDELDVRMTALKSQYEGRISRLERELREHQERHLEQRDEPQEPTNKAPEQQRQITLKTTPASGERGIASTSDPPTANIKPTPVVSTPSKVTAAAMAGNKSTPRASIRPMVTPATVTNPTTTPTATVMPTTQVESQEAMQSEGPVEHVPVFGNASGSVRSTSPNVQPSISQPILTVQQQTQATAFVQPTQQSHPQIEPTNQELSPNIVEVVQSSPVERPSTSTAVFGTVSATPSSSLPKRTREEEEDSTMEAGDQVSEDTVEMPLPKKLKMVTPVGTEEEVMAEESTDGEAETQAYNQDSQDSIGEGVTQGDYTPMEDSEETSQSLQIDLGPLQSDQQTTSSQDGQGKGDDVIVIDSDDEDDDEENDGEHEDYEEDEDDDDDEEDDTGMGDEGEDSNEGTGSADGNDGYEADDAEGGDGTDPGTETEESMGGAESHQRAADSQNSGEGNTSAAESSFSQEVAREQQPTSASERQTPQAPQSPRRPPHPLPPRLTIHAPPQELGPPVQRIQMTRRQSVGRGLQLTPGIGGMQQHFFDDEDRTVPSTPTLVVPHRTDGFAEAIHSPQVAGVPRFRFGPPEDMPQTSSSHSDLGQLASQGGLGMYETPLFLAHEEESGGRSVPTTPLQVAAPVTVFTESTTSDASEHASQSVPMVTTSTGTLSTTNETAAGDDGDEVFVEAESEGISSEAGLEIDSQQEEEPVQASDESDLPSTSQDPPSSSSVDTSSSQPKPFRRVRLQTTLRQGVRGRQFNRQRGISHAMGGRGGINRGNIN
T2 sequence (P16056 25-1379 limits assumed): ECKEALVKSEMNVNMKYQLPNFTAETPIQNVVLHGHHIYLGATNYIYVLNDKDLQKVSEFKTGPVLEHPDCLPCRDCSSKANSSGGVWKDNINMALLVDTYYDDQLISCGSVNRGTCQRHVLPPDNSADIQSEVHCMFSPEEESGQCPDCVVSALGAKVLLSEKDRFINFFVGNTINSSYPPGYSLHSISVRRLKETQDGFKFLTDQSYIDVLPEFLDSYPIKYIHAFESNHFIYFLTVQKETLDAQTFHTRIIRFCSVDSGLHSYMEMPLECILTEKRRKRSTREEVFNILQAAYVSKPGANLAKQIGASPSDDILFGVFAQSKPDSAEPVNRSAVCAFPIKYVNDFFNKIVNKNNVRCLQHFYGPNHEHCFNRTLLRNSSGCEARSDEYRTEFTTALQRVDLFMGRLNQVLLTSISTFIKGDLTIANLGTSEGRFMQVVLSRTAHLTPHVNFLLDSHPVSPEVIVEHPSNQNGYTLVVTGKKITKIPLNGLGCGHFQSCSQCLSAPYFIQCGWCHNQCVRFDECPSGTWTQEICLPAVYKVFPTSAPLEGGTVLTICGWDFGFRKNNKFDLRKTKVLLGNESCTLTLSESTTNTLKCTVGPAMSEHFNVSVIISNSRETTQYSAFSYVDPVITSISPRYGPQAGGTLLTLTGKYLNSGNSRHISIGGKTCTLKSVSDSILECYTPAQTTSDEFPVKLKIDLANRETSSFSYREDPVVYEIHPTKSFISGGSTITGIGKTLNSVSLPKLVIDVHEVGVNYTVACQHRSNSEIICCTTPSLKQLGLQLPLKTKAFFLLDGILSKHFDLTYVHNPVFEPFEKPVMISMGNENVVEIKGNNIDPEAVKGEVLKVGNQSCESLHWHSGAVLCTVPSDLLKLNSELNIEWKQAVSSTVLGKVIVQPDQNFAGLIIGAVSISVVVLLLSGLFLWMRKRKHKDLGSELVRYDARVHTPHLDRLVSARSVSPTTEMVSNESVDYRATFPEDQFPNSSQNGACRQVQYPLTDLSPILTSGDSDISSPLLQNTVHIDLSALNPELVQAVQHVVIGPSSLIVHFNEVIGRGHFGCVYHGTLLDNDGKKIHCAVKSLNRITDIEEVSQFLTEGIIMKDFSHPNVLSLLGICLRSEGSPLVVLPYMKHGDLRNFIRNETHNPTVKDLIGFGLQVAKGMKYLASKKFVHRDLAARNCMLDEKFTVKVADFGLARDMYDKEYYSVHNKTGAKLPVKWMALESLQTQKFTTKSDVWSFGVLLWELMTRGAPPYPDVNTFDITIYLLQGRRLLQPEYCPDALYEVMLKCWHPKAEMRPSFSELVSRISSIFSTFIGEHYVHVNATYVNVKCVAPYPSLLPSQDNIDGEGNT

## C[C@@H](Sc1cc(-c2cnn(C3CCNCC3)c2)cnc1N)c1c(Cl)ccc(F)c1Cl
[1]
  inhibition: Dose-dependent effect
[2]
  IC50: > 1000 nM
[3]
  IC50: > 1000 nM
NIH3T3 [4]
  IC50: 610 nM
[5]
  inhibition: inactive
[6]
  IC50: 446 nM
[7]
  Vd: 20 L/kg
[8]
  inhibition: Dose-dependent effect
[9]
  inhibition: Active
[10]
  inhibition: Dose-dependent effect
[11]
  inhibition: inactive
NIH3T3 [12]
  inhibition in vivo at 100 mg/kg: 45.5%
[13]
  inhibition: Active
Ephrin type-B receptor 2
  IC50: > 1000 nM
[14]
  IC50: 349 nM
SK-MEL-28
  IC50: 9310 nM
[15]
  inhibition: Active
[16]
  IC50: > 1000 nM
[17]
  inhibition: Active
MKN-45
  IC50: 290 nM
[18]
  IC50: 710 nM
[19]
  inhibition: Dose-dependent effect
[20]
  inhibition: Dose-dependent effect
[21]
  inhibition: Active
BaF3
  Activity: 69.6%
[22]
  inhibition: Active
